Measured values published in paper PMC3215888 (Cancer Chemotherapy and Pharmacology, 2011).
Like-named read-outs stand apart in the source and are kept apart here.

Key:
[1] = system: A-673 Ewing sarcoma cell line; experiment: DIMSCAN in vitro testing, 96 h; format: cell-based; conditions: for IC50: Homo sapiens, A673, 96 h
Method in brief: (§1)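 Neuroblastoma and Ewing sarcoma lines, STR-verified and maintained as in the originators' reports. Exposed for 96 h to test compound (DMSO stock diluted in medium) at 1 nM–10 μM. Viable cells quantified by fluorescein diacetate fluorescence with DIMSCAN digital image microscopy. Absolute IC50 = concentration giving 50% growth inhibition vs controls. Relative IC50 = concentration giving 50% of the maximum inhibitory effect.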

[2] = system: SK-N-MC Ewing sarcoma cell line; experiment: DIMSCAN in vitro testing, 96 h; format: cell-based; conditions: for IC50: Homo sapiens, 96 h
Method in brief: as §1

[3] = system: CHLA-56 Ewing sarcoma cell line; experiment: DIMSCAN in vitro testing, 96 h; format: cell-based
Method in brief: as §1

[4] = system: CHLA-90 neuroblastoma cell line; experiment: DIMSCAN in vitro testing, 96 h; format: cell-based; conditions: for IC50: Neuroblastoma cell, 96 h
Method in brief: as §1

[5] = system: CHLA-119 neuroblastoma cell line; experiment: DIMSCAN in vitro testing, 96 h; format: cell-based; conditions: for IC50: Neuroblastoma cell, 96 h
Method in brief: as §1

[6] = system: LA–N-6 neuroblastoma cell line; experiment: DIMSCAN in vitro testing, 96 h; format: cell-based; conditions: for IC50: Neuroblastoma cell, 96 h
Method in brief: as §1

[7] = system: SMS-KANR neuroblastoma cell line; experiment: DIMSCAN in vitro testing, 96 h; format: cell-based; conditions: for IC50: Neuroblastoma cell, 96 h
[8] = system: SMS-SAN neuroblastoma cell line; experiment: DIMSCAN in vitro testing, 96 h; format: cell-based; conditions: for IC50: Neuroblastoma cell, 96 h
Method in brief: as §1

neuroblastoma cell lines = experiment: DIMSCAN in vitro testing, 96 h, neuroblastoma panel; format: cell-based
Method in brief: as §1

[9] = system: NB-1771 Neuroblastoma xenograft; format: in vivo, mice
Method in brief: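 Female CB17 scid mice bearing subcutaneous tumors, 10 per group. Dosed by oral gavage twice daily, 5 days weekly for 6 weeks, at 20.8, 10.4, 5.2 or 2.6 mg/kg, in 10% 2-hydroxypropyl-β-cyclodextrin/1% sodium bicarbonate. Event = quadrupled tumor volume; EFS by Kaplan–Meier, exact log-rank test. Per-mouse scores PD/SD/PR (≥50% regression)/CR (<0.10 cm3)/MCR; group median reported. PR, CR and MCR count as objective responses.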

[10] = Plasma pharmacokinetics after a single oral dose, LC/MS/MS; format: in vivo, non-tumored scid mice; conditions: scid, mouse
NB-1771 tumor xenograft = experiment: Pharmacodynamics: mitotic index; format: in vivo, mice; conditions: single 20.8 mg/kg
Method in brief: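 Single oral 20.8 mg/kg dose to mice bearing NB-1771 tumors. Tumors taken at 0, 2, 6, 8, 12 and 24 h (3 mice per time), formalin-fixed, paraffin-embedded. 5 μm sections immunofluorescently stained for MPM2 (1:100) and phospho-Ser10 histone H3 (1:25), 60 min at room temperature, DAPI counterstain. Five 40× images per slide; mitotic index = % cells positive for either marker; mean ± SD.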

Toxicity = format: in vivo, mice; conditions: solid tumor study at the MTD
Method in brief: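 Deaths counted in control and treated arms of the xenograft efficacy studies (10 mice per solid tumor group, 8 per ALL group). A group would be excluded from analysis if mortality exceeded 25%.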

ALL xenograft models = experiment: Objective responses across the ALL xenograft panel; format: in vivo, mice
Method in brief: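 Female NOD/scid mice inoculated intravenously with leukemia cells, 8 per group. Test compound suspended in 10% 2-hydroxypropyl-β-cyclodextrin/1% sodium bicarbonate in water. Given by oral gavage twice daily, 5 days weekly for 3 weeks, at 20.8, 10.4, 5.2 or 2.6 mg/kg. Blood %hCD45 of leukocytes tracked; event = hCD45 reaching 25%. EFS by Kaplan–Meier, exact log-rank vs controls. Median group response from individual scores.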

[11] = system: solid tumor and ALL xenograft models; experiment: EFS activity across all xenograft models at the MTD; format: in vivo, mice; conditions: MTD 20.8 mg/kg
[12] = system: Aurora kinase A mutation (T217D); conditions: cited from earlier work

## COc1cc(Nc2ncc3c(n2)-c2ccc(Cl)cc2C(c2c(F)cccc2OC)=NC3)ccc1C(=O)O [MLN8237]
[1]; A-673, minimum T/C
  Ymin: 13.1%
[1]; read-out: Absolute IC50
  IC50: 32 nM
[1]; read-out: Relative IC50
  IC50: 30 nM
[2]; read-out: Absolute IC50
  IC50: 72 nM
[2]; read-out: Relative IC50
  IC50: 66 nM
[2]; minimum T/C
  Ymin: 2.8%
[3]; 96 h
  IC50: > 10000 nM
[3]; CHLA-56, minimum T/C
  Ymin: 48.1%
[4]; CHLA-90, minimum T/C
  Ymin: 16.3%
[4]; read-out: Absolute IC50
  IC50: 61 nM
[4]; read-out: Relative IC50
  IC50: 48 nM
[5]; CHLA-119, minimum T/C
  Ymin: 0.5%
[5]; read-out: Absolute IC50
  IC50: 22 nM
[5]; read-out: Relative IC50
  IC50: 22 nM
[6]; LA–N-6, minimum T/C
  Ymin: 32.1%
[6]; read-out: Absolute IC50
  IC50: 54 nM
[6]; read-out: Relative IC50
  IC50: 31 nM
[7]; read-out: Absolute IC50
  IC50: 26 nM
[7]; read-out: Relative IC50
  IC50: 23 nM
[7]; SMS-KANR, minimum T/C
  Ymin: 11.4%
[8]; read-out: Absolute IC50
  IC50: 20 nM
[8]; read-out: Relative IC50
  IC50: 18 nM
[8]; SMS-SAN, minimum T/C
  Ymin: 5.9%
Neuroblastoma cell lines; Neuroblastoma cell, read-out: relative IC50 values, neuroblastoma panel
  IC50: 23 nM
Neuroblastoma cell lines; median of neuroblastoma panel
  median Ymin, neuroblastoma cell lines: 10.4%
[9]; 2.6 mg/kg
  EFS T/C: 1.9
  EFS activity: Low
  Estimate of median time to event: 38.2 days
  Median group response: PD2 (if the TGD value >1.5, the mouse was considered PD2)
  Response activity: Int
  Tumor volume T/C: 0.38
  Median RTV/hCD45 at end of study: >4
[9]; 5.2 mg/kg
  EFS T/C: >2.1
  EFS activity: Int
  Median group response: PD2 (if the TGD value >1.5, the mouse was considered PD2)
  Response activity: Int
  Tumor volume T/C: 0.38
  Median RTV/hCD45 at end of study: 2.2
[9]; 10.4 mg/kg
  EFS T/C: >2.1
  EFS activity: High
  Median group response: MCR
  Response activity: High
  Tumor volume T/C: 0.08
  Median RTV/hCD45 at end of study: 0.0
[9]; 20.8 mg/kg
  EFS T/C: >2.1
  EFS activity: High
  Median group response: MCR
  Response activity: High
  Tumor volume T/C: 0.02
  Median RTV/hCD45 at end of study: 0.0
[10]; oral, 10 mg/kg
  concentration at 12 h: 1200 nM
[10]; oral, 10.4 mg/kg
  concentration at 12 h: 1200 nM
[10]; po, 10 mg/kg
  AUC(0-t): 39 µM·h
[10]; po, 10 mg/kg, C max, single oral 10 mg/kg, mice
  Cmax: 15800 nM
[10]; po, 10.4 mg/kg
  AUC(0-t): 60.3 µM·h
  Cmax: 24800 nM
  Tmax: 30 min
[10]; po, 20.8 mg/kg
  AUC(0-t): 78.4 µM·h
  Tmax: 30 min
  concentration at 12 h: 1800 nM
NB-1771 tumor xenograft
  time of return of mitotic indices to baseline levels: 24 h
NB-1771 tumor xenograft; 20.8 mg/kg
  time of peak of mitotic indices / pharmacodynamic activity: 12 h
NB-1771 tumor xenograft; 6 h
  increase of mitotic indices (MPM2, pHistH3) within 6 h: approximately twofold
NB-1771 tumor xenograft; 12 h
  increase of mitotic indices (MPM2, pHistH3) at peak: three to fivefold
Toxicity
  mice that died in the MLN8237 treatment arms: 5 of 90
  mice that died in the MLN8237 treatment arms, percent: 5.6%
ALL xenograft models; 0.25MTD, three models
  ALL xenografts classified as objective responses: two out of three
ALL xenograft models; 0.5MTD, three models
  response in ALL models: CR in each of three ALL models
ALL xenograft models; MTD 20.8 mg/kg
  ALL xenografts with objective responses, of 3 tested: 3
[11]
  evaluable lines meeting the criteria for high activity (EFS T/C): Eight out of 11
[12]
  inhibition of Aurora kinase A T217D mutant: impervious
